Converted amounts (≈) assume the structure as drawn.
What was measured:
Streptococcus pneumoniae = experiment: Ratio of fAUC to MIC90 for penicillin-intermediate Streptococcus pneumoniae; assay type: functional
How it was run: (§1)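 Fasted healthy adults got a single oral 500 mg dose with 240 ml water. Plasma was sampled predose to 96 h and assayed by LC-MS/MS (5–5,000 ng/ml). Cmax was read from individual profiles, and AUC0-∞ came from linear trapezoid plus extrapolation. Free fraction was measured by ultrafiltration (30,000 MWCO) of 0.5 and 6 h plasma. Free exposure was divided by the isolate MIC90.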

Homo sapiens [1] = experiment: Toxicity in healthy human assessed as occurrence of headache at 250 […], po; assay type: organism-based; design: route oral; conditions: in vivo
Staphylococcus aureus [2] = experiment: Antimicrobial activity against methicillin-resistant Staphylococcus aureus; assay type: functional
Homo sapiens [3] = experiment: Clearance in healthy human at 25 […], po administered as single dose; assay type: ADME, organism-based; design: route oral; conditions: in vivo
How it was run: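 Randomized, double-blind, placebo-controlled single ascending oral dose in fasted healthy subjects (six on drug per cohort, with 240 ml water). Plasma sampled predose through 96 h and assayed by validated LC-MS/MS over 5–5,000 ng/ml. Oral clearance (CL_o) came from noncompartmental analysis, with AUC_0-∞ from linear trapezoids plus C_last/λz. Values are means (SD).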

[4] = Tmax in healthy human at 25 mg, po administered as single dose; conditions: in vivo
[5] = Terminal phase elimination half-life in healthy human at 500 […], po administered single dose; assay type: ADME, organism-based; design: route oral; conditions: in vivo
How it was run: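 After one fasted oral dose (six healthy subjects per cohort), plasma was sampled from 0.5 to 96 h and assayed by LC-MS/MS (LLOQ 5 ng/ml). λz came from least-squares regression on at least the last three log-concentration points, and t1/2 = 0.693/λz. Values are means (SD).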

Staphylococcus aureus [6] = experiment: Ratio of fCmax to MIC90 for methicillin-sensitive Staphylococcus aureus; assay type: functional; how it was run: as §1
Staphylococcus aureus [7] = experiment: Antimicrobial activity against methicillin-sensitive Staphylococcus aureus; assay type: functional
[8] = Clearance in healthy human assessed as recovery of unchanged drug in urine at 125 […], po administered as single dose; assay type: ADME, organism-based; design: route oral; conditions: read-out: Recovered in urine
How it was run: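 Healthy volunteers, six on drug per cohort, fasted 10 h and given one oral dose with 240 ml water, then fasted 4 h more. Urine was pooled over intervals from 0-2 to 72-96 h and stored at about −70°C. Drug was measured by solid-phase extraction and LC-MS/MS (LLOQ 200 ng/ml), giving the percent of dose recovered unchanged. Values are means (SD).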

Homo sapiens [9] = experiment: Toxicity in healthy human assessed as occurrence of abdominal pain at 25 […], po; assay type: organism-based, Abdomen; design: route oral; conditions: in vivo
How it was run: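 Double-blind, placebo-controlled single ascending oral dose; two placebo and six active subjects per cohort. Adverse events were recorded throughout the dosing period and at follow-up, with confinement to 96 h after dosing. Results are reported as number and percentage of subjects with the event (n/N × 100).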

Homo sapiens [10] = experiment: Toxicity in healthy human assessed as occurrence of erythema at 25 […], po; assay type: organism-based; design: route oral; conditions: in vivo
Homo sapiens [11] = experiment: Toxicity in healthy human assessed as occurrence of nausea at 25 […], po; assay type: organism-based; design: route oral; conditions: in vivo
[12] = Cmax in healthy human at 250 mg, po administered as single dose; conditions: in vivo
Homo sapiens [13] = experiment: Toxicity in healthy human assessed as occurrence of oral hypoesthesia at 125 […], po; assay type: organism-based; design: route oral; conditions: in vivo

COc1c(N2C[C@@H](C)C[C@H](N)C2)ccc2c(=O)c(C(=O)O)cn(C3CC3)c12 [NEMONOXACIN]
Ratio (Streptococcus pneumoniae): 1812
Activity (Homo sapiens [1]): 0%
MIC90 (Staphylococcus aureus [2]): 0.06 µg/mL (≈ 0.162 µM)
CL (Homo sapiens [3]): 5 mL/min/kg
Tmax [4]: 0.92 h
half-life [5]: 14.8 h
Ratio (Staphylococcus aureus [6]): 24
MIC90 (Staphylococcus aureus [7]): 0.12 µg/mL (≈ 0.323 µM)
dose excreted [8]: 38.3%
Activity (Homo sapiens [9]): 0%
Activity (Homo sapiens [10]): 0%
Activity (Homo sapiens [11]): 0%
Cmax [12]: 2400 ng/mL
Activity (Homo sapiens [13]): 0%
